{"source": "ChEMBL document CHEMBL1126891", "about": "(J Med Chem, 1993)", "key": {"Human alphaherpesvirus 2": {"system": "Human alphaherpesvirus 2", "assay": "Inhibitory activity against Herpes simplex virus 2 in vero cells at 100 uM", "assay_type": "functional", "details": "Human alphaherpesvirus 2, Vero"}, "[1]": {"target": "T1, DNA polymerase alpha catalytic subunit (Homo sapiens, UniProt P09884)", "T1 sequence (P09884 whole entry)": "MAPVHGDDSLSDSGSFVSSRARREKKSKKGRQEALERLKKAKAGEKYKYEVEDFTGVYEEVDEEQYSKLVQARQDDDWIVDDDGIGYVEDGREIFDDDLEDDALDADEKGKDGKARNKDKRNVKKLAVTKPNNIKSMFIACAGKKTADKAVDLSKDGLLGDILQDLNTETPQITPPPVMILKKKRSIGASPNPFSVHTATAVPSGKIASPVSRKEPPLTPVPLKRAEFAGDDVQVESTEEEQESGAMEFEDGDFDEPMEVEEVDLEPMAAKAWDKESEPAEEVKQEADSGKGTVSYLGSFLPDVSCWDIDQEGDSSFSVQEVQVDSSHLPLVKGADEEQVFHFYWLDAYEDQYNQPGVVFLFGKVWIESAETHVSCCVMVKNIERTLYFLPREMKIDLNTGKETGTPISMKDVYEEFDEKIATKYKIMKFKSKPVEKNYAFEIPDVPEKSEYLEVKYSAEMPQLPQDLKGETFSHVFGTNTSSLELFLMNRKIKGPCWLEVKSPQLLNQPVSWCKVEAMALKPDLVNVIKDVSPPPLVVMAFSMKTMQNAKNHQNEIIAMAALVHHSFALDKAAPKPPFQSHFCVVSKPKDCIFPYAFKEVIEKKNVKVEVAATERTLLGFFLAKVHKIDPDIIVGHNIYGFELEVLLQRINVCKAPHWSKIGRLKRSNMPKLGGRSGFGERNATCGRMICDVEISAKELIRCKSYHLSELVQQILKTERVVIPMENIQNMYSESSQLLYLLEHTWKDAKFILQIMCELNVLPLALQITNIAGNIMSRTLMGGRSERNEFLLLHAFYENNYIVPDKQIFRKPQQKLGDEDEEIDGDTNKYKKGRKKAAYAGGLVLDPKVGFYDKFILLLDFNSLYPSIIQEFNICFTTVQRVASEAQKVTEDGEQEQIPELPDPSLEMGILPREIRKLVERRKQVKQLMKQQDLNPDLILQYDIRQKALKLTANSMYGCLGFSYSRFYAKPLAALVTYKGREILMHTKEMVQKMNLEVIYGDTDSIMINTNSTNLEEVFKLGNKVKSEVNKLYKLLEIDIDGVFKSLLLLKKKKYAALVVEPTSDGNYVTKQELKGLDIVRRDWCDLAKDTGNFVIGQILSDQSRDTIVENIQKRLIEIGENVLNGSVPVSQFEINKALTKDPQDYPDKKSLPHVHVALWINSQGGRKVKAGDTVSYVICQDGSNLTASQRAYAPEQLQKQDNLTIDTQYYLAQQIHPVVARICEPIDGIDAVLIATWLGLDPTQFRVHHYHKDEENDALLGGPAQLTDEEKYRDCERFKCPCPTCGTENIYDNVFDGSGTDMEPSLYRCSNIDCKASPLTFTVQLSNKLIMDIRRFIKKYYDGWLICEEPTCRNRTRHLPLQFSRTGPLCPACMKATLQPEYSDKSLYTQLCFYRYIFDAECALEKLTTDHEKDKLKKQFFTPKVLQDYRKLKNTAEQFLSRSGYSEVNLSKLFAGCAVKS", "assay": "Percent inhibition of DNA polymerase alpha at 100 uM"}, "Vero [2]": {"system": "Vero", "assay": "Inhibitory concentration against HSV-2 in vero cells", "assay_type": "functional, cell-based", "details": "Chlorocebus sabaeus", "outline": "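HSV-2 plaque reduction assay in Vero cells; the value is reported as IC50 in µM.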"}, "Vero [3]": {"system": "Vero", "assay": "Cytotoxicity against vero cells", "assay_type": "cell-based", "details": "Chlorocebus sabaeus"}, "Vero [4]": {"system": "Vero", "assay": "Inhibitory concentration against HSV-1 in vero cells", "assay_type": "functional, cell-based", "details": "Chlorocebus sabaeus"}, "MRC5 [5]": {"system": "MRC5", "assay": "Inhibitory concentration against VZV in MRC5 cells", "assay_type": "functional, cell-based", "details": "Homo sapiens"}, "MRC5 [6]": {"system": "MRC5", "assay": "Inhibitory concentration against human cytomegalovirus (HCMV1) in MRC5 cells", "assay_type": "functional, cell-based"}, "[7]": {"target": "T1, DNA polymerase alpha catalytic subunit", "assay": "Effective concentration against DNA polymerase alpha", "assay_type": "single protein", "outline": "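DNA polymerase α enzyme assay using activated calf thymus DNA as template, with no NaCl or KCl added.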"}, "[8]": {"assay": "Toxicity observed in vero cells", "assay_type": "cell-based", "details": "Chlorocebus sabaeus"}, "Nucleic Acid": {"system": "Nucleic Acid", "assay": "Effective concentration against DNA polymerase of Herpes simplex virus 2 (HSV-2)", "assay_type": "nucleic-acid assay, Human alphaherpesvirus 2"}}, "data": [{"smiles": "C[C@@]1(CO)[C@H](O)CC[C@]2(C)C3=C[C@H](O)[C@H](CO)C[C@@H]3CC[C@@H]12", "values": [{"measurement": "inhibition at 100 µM", "setting": "Human alphaherpesvirus 2", "value": 0, "unit": "%"}]}, {"smiles": "COc1ccc2c(c1)[C@@]1(C)CCC[C@@](C)(C(=O)O)[C@@H]1CC2", "values": [{"measurement": "inhibition", "setting": "[1]", "value": 4, "unit": "%"}, {"measurement": "inhibition at 100 µM", "setting": "Human alphaherpesvirus 2", "value": 31, "unit": "%"}]}, {"smiles": "C[C@@]1(CO)CCC[C@]2(C)c3cc(O)c(CO)cc3CC[C@@H]12", "values": [{"measurement": "inhibition at 100 µM", "setting": "Human alphaherpesvirus 2", "value": 0, "unit": "%"}]}, {"smiles": "COc1cc2c(cc1CO)CC[C@H]1[C@](C)(C(=O)O)CCC[C@]21C", "values": [{"measurement": "inhibition at 100 µM", "setting": "Human alphaherpesvirus 2", "value": 13, "unit": "%"}]}, {"smiles": "C[C@@]1(CO)[C@@H](O)CC[C@@]2(C)c3cc(O)c(CO)cc3CC[C@@H]12", "values": [{"measurement": "IC50", "setting": "Vero [2]", "value": "> 100", "unit": "µM"}, {"measurement": "IC50", "setting": "Vero [3]", "value": "> 500", "unit": "µM"}, {"measurement": "IC50", "setting": "Vero [4]", "value": "> 200", "unit": "µM"}, {"measurement": "IC50", "setting": "MRC5 [5]", "value": "> 100", "unit": "µM"}, {"measurement": "IC50", "setting": "MRC5 [6]", "value": "> 100", "unit": "µM"}]}, {"smiles": "C[C@@]1(CO)[C@H](O)CC[C@@]2(C)c3cc(O)c(CO)cc3CC[C@@H]12", "values": [{"measurement": "IC50", "setting": "Vero [2]", "value": "> 100", "unit": "µM"}, {"measurement": "IC50", "setting": "Vero [3]", "value": "> 500", "unit": "µM"}, {"measurement": "IC50", "setting": "Vero [4]", "value": 222, "unit": "µM"}, {"measurement": "IC50", "setting": "MRC5 [5]", "value": "> 100", "unit": "µM"}, {"measurement": "IC50", "setting": "MRC5 [6]", "value": "> 100", "unit": "µM"}]}, {"smiles": "COc1ccc2c(c1)[C@@]1(C)CC[C@@H](O)[C@@](C)(CO)[C@@H]1CC2", "values": [{"measurement": "inhibition at 100 µM", "setting": "Human alphaherpesvirus 2", "value": 36, "unit": "%"}]}, {"smiles": "C[C@@]1(CO)[C@H](O)CC[C@]2(C)c3cc(O)c(CO)cc3CC[C@@H]12", "values": [{"measurement": "IC50", "setting": "Vero [2]", "value": "> 100", "unit": "µM"}, {"measurement": "EC50", "setting": "[7]", "value": 4, "unit": "µM"}, {"measurement": "IC50", "setting": "Vero [3]", "value": "> 500", "unit": "µM"}, {"measurement": "IC50", "setting": "Vero [4]", "value": 133, "unit": "µM"}, {"measurement": "IC50", "setting": "MRC5 [5]", "value": "> 100", "unit": "µM"}, {"measurement": "IC50", "setting": "MRC5 [6]", "value": 76, "unit": "µM"}, {"measurement": "inhibition at 100 µM", "setting": "Human alphaherpesvirus 2", "value": 90, "unit": "%"}]}, {"smiles": "C[C@@]1(CO)[C@H](O)CC[C@]2(C)c3cc(O)ccc3CC[C@@H]12", "values": [{"measurement": "EC50", "setting": "[7]", "value": 8, "unit": "µM"}, {"measurement": "inhibition at 100 µM", "setting": "Human alphaherpesvirus 2", "value": 25, "unit": "%"}]}, {"smiles": "COc1cc2c(cc1CO)CC[C@H]1[C@](C)(CO)CCC[C@]21C", "values": [{"measurement": "inhibition", "setting": "[1]", "value": 3, "unit": "%"}, {"measurement": "inhibition", "setting": "[8]", "value": 100, "unit": "%"}]}, {"smiles": "COc1cc2c(cc1CO)CC[C@H]1[C@](C)(CO)[C@H](O)CC[C@]21C", "values": [{"measurement": "IC50", "setting": "Vero [2]", "value": "> 100", "unit": "µM"}, {"measurement": "IC50", "setting": "Vero [3]", "value": "> 500", "unit": "µM"}, {"measurement": "IC50", "setting": "Vero [4]", "value": "> 100", "unit": "µM"}, {"measurement": "IC50", "setting": "MRC5 [5]", "value": "> 100", "unit": "µM"}, {"measurement": "IC50", "setting": "MRC5 [6]", "value": "> 100", "unit": "µM"}]}, {"smiles": "C[C@@]1(C(=O)O)CCC[C@]2(C)c3cc(O)c(CO)cc3CC[C@@H]12", "values": [{"measurement": "inhibition at 100 µM", "setting": "Human alphaherpesvirus 2", "value": 15, "unit": "%"}]}, {"smiles": "COC(=O)[C@]1(C)CCC[C@]2(C)c3cc(OC)c(C=O)cc3CC[C@@H]12", "values": [{"measurement": "inhibition", "setting": "[8]", "value": 100, "unit": "%"}]}, {"smiles": "COC(=O)[C@]1(C)CCC[C@]2(C)c3cc(OC)c(CO)cc3CC[C@@H]12", "values": [{"measurement": "inhibition at 100 µM", "setting": "Human alphaherpesvirus 2", "value": 100, "unit": "%"}]}, {"smiles": "C[C@@]1(CO)[C@@H](O)CC[C@]2(C)c3cc(O)c(CO)cc3CC[C@@H]12", "values": [{"measurement": "IC50", "setting": "Vero [2]", "value": "> 100", "unit": "µM"}, {"measurement": "EC50", "setting": "[7]", "value": 7, "unit": "µM"}, {"measurement": "IC50", "setting": "Vero [3]", "value": "> 500", "unit": "µM"}, {"measurement": "IC50", "setting": "Vero [4]", "value": 198, "unit": "µM"}, {"measurement": "IC50", "setting": "MRC5 [5]", "value": "> 100", "unit": "µM"}, {"measurement": "IC50", "setting": "MRC5 [6]", "value": "> 100", "unit": "µM"}, {"measurement": "inhibition at 100 µM", "setting": "Human alphaherpesvirus 2", "value": 19, "unit": "%"}]}, {"smiles": "COc1ccc2c(c1)[C@@]1(C)CCC[C@@](C)(N)[C@@H]1CC2", "values": [{"measurement": "EC50", "setting": "[7]", "value": 1, "unit": "µM"}, {"measurement": "inhibition at 100 µM", "setting": "Human alphaherpesvirus 2", "value": 100, "unit": "%"}]}, {"smiles": "COc1ccc2c(c1)[C@@]1(C)CC[C@H](O)[C@@](C)(CO)[C@@H]1CC2", "values": [{"measurement": "inhibition at 100 µM", "setting": "Human alphaherpesvirus 2", "value": 10, "unit": "%"}]}, {"smiles": "C[C@@]1(CO)[C@@H](O)CC[C@]2(C)c3cc(O)ccc3CC[C@@H]12", "values": [{"measurement": "inhibition at 100 µM", "setting": "Human alphaherpesvirus 2", "value": 34, "unit": "%"}]}, {"smiles": "C[C@@]1(C(=O)O)CCC[C@]2(C)c3cc(O)c(C=O)cc3CC[C@@H]12", "values": [{"measurement": "EC50", "setting": "[7]", "value": 5, "unit": "µM"}, {"measurement": "inhibition at 100 µM", "setting": "Human alphaherpesvirus 2", "value": 0, "unit": "%"}]}, {"smiles": "COc1cc2c(cc1CO)CC[C@H]1[C@](C)(CO)[C@@H](O)CC[C@]21C", "values": [{"measurement": "IC50", "setting": "Vero [2]", "value": "> 100", "unit": "µM"}, {"measurement": "IC50", "setting": "Vero [3]", "value": "> 500", "unit": "µM"}, {"measurement": "IC50", "setting": "Vero [4]", "value": "> 100", "unit": "µM"}, {"measurement": "IC50", "setting": "MRC5 [5]", "value": "> 100", "unit": "µM"}, {"measurement": "IC50", "setting": "MRC5 [6]", "value": "> 100", "unit": "µM"}]}, {"smiles": "C[C@@]1(CO)[C@H](O)CC[C@@]2(C)[C@H]1CC[C@H]1C[C@@H]3C[C@@]12CC[C@]3(O)CO", "note": "[APHIDICOLIN]", "values": [{"measurement": "EC50", "setting": "Nucleic Acid", "value": 5, "unit": "µM"}]}]}
